Measured values from the RNAGym collection of RNA variant scans (doi:10.1038/s41586-018-0170-7).

B1: tRNA (parent)
chain: GUUCCGUUGGCGUAAUGGUAACGCGUCUCCCUCCUAAGGAGAAGACUGCGGGUUCGAGUCCCGUACGGAACG

Variants of: B1
Assay: yeast fitness, log relative to wild type (ln ratio); higher = fitter; tRNA-Arg(CCU), competitive growth, 37 C, 1 M NaCl
Summary of the method: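 Two independent transformations put a combinatorial tRNA-Arg(CCU) variant library on a HIS3 centromeric plasmid into BY4742 lacking the chromosomal gene. Pools were grown in SC-HIS at 30 °C for 4 generations, then in SC-HIS 1M NaCl at 37 °C for ~6.5 generations (~26.5 h), with three outputs taken per input. Fitness compares a genotype's generations with the wild type's as a natural log ratio. Those generations are OD-scaled log2 output/input frequencies, inverse-variance weighted across replicates, from 125 bp paired-end Illumina counts.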

Row | Variant | yeast fitness (ln)
1 | G1A U2G G6A C27U A43C A69G A70U C71U | -0.484
2 | G6A C27U A69G A70G C71U | -0.265
3 | C27U C46U C66A | -0.0465
4 | G1A C27U A43C C46U C66U A69G A70U C71U | -0.448
5 | G6U A43C C46U C66A A70U C71U | -0.214
6 | G1A C27U A43C C46U A70U | -0.203
7 | U2G G6U C27U A43C C46U A69G A70U C71U | -0.418
8 | G1A C27U C46U C66A A69G A70U C71U | -0.411
9 | U2C C27U A69G A70G | -0.0516
10 | A43C C46U C66A C71U | -0.0684
11 | G1A G6A A43C C46U C66U | -0.295
12 | U2G G6A C46U A69G A70U C71U | -0.272
13 | U2C G6U A69G C71U | -0.0844
14 | U2G G6A C27U C46U C66U | -0.206
15 | U2C G6A C27U A43C C46U A70G C71U | -0.0979
16 | G6A C27U A43C C46U A70G C71U | -0.25
17 | U2C C27U A43C C46U C71U | -0.0612
18 | G6U C27U A43C C46U C66A A70G C71U | -0.211
19 | G1A G6A C27U C66U A70G | -0.187
20 | G1A U2G A43C A69G A70G C71U | -0.202
21 | U2C G6A A43C A69G A70U C71U | -0.279

Row | Variant | yeast fitness (ln)
22 | G1A A43C A69G | -0.145
23 | G6U C66A | 0.000896
24 | G1A A69G A70G | -0.137
25 | U2G G6A C27U A43C C66U A69G A70G C71U | -0.386
26 | G1A A70U | -0.044
27 | G6U A43C C66U | -0.23
28 | G6A C27U C46U A69G A70U C71U | -0.331
29 | G1A U2G G6A C66U A70U | -0.319
30 | G6U C27U C46U C66A A69G A70G C71U | -0.254
31 | G1A U2C C27U A70G C71U | -0.0348
32 | G1A C27U A69G A70G | -0.215
33 | G1A U2G G6U A43C C46U A69G C71U | -0.393
34 | U2G G6U C46U A69G A70U C71U | -0.311
35 | G6U A43C C66A A70U | -0.307
36 | G6A C27U C66A A69G A70U | -0.243
37 | C46U C66U A69G A70G | -0.216
38 | G1A U2G A43C C46U A70G C71U | -0.342
39 | U2C G6U C27U A43C C66U A69G C71U | -0.522
40 | U2G G6A C27U C66U A69G | -0.193
41 | G1A G6U A43C C46U C66A | -0.278
42 | G1A U2C C27U A43C C46U C66A A70G | -0.102

Row | Variant | yeast fitness (ln)
43 | U2C G6A C27U A43C C46U C66A A70U C71U | -0.268
44 | C46U C66A A69G C71U | -0.0675
45 | U2G A43C A69G A70G | -0.0982
46 | U2G C27U C46U A69G C71U | -0.112
47 | G1A U2C A43C C46U C71U | -0.0678
48 | G1A A43C C66A A70U C71U | -0.321
49 | G1A G6U C27U C46U A70G C71U | -0.262
50 | G6U A43C C46U A69G A70G C71U | -0.308
51 | U2G G6U A43C C46U C66U | -0.191
52 | U2G G6A C27U A43C C46U C66U A69G A70G | -0.23
53 | G1A G6U C27U A43C C46U C66U A70U | -0.368
54 | G1A G6U C27U A43C C46U C66U A70G | -0.387
55 | U2G G6A C27U A43C C66A A69G A70G C71U | -0.366
56 | G1A G6U A43C C66A A69G A70G C71U | -0.348
57 | G1A G6A C27U C66U A69G A70U C71U | -0.387
58 | G1A U2G A43C C66A A70U | -0.12
59 | G1A U2G G6U C27U A43C C46U C66A A70U C71U | -0.626
60 | G1A U2G G6A A43C C46U C66A A70G | -0.26
61 | G1A U2G G6A C27U C66U A70G C71U | -0.309
62 | U2G G6A A43C C46U C66A A69G A70G C71U | -0.212
63 | G1A U2G A43C C66U A69G A70G | -0.328

Row | Variant | yeast fitness (ln)
64 | U2C A43C C46U A70U C71U | -0.0761
65 | U2G C46U A69G A70G C71U | -0.184
66 | U2G G6U C46U C66A A69G A70G C71U | -0.164
67 | U2C G6U C46U C66A A69G A70U C71U | -0.185
68 | U2C C46U A70G C71U | -0.00238
69 | U2C G6A C27U A43C C46U A69G C71U | -0.113
70 | G6U C27U C66A A69G A70G C71U | -0.329
71 | G1A U2C C46U | -0.0408
72 | G6U C27U C46U A69G A70G | -0.192
73 | G1A C27U C66U A70U | -0.152
74 | U2G G6A C46U C66U A69G A70G | -0.442
75 | U2C C66U A69G A70U C71U | -0.404
76 | C27U A43C C46U C66U A70G | -0.115
77 | G1A U2G G6A A70G C71U | -0.172
78 | U2G G6U A43C C66U A69G A70U | -0.379
79 | U2G G6A C27U C66U A70G C71U | -0.203
80 | A43C C46U C66A A70U C71U | -0.128
81 | G6U A43C C66A A69G C71U | -0.368
82 | G6A C27U C46U A69G | -0.183
83 | G1A U2C C27U C46U A70U | -0.127
84 | U2G G6U A69G C71U | -0.17
